In ChEMBL document CHEMBL1141410, “Eremophilane-type sesquiterpene derivatives from the roots of Ligularia lapathifolia” (J Nat Prod, 2007) one finds IC50 data, which are given here for five compounds.

Holding throughout (assay type): cell-based
Assay [1] is described as follows: Cytotoxicity against human MGC803 cells after 48 hrs by MTT colorimetric assay. The note with it: MGC-803, 48 h. Put shortly:
(§1)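 Cells maintained in RPMI-1640 with 10% heat-inactivated FBS, penicillin and streptomycin at 37 °C, 5% CO2; exponentially growing cells seeded at 1 × 10^5 cells/mL, treated after 24 h at 0.1–100 or 0.15–150 mg/L, six replicate wells per point. After 48 h, MTT added for 4 h at 37 °C, then 10% SDS–0.01 M HCl overnight; A570 read, cytotoxicity % versus untreated cells.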
Background: Tetrazolium assays rely on reduction of a dye to a coloured formazan, in cell work by metabolically active cells.

The next assay has as its system HepG2. Description: Cytotoxicity against human HEPG2 cells after 48 hrs by MTT colorimetric assay. The note with it: HepG2, 48 h. A digest of the protocol:
as §1

The next assay has as its system CCRF S-180. Description: Cytotoxicity against mouse S180 cells after 48 hrs by MTT colorimetric assay. To be noted: CCRF S-180, 48 h. Put shortly: as §1

As a reminder, the IC50 is the concentration that gives 50% inhibition. Low values mean greater potency in that assay, high ones weaker potency in that assay. As to `C/C=C(/C)C(=O)OC1CC[C@@H]2CC(=O)C(C(C)C(=O)OC)=C[C@]2(C)C1C(=O)OC` (stereo not given in full), the IC50 (in assay [1]; in the assay on HepG2; in the assay with CCRF S-180) was over 100 µM each time.
Turning to `CCO[C@]12C[C@H]3CCC=C4C(=O)O[C@@H](C1=C(C)C(=O)O2)[C@]43C`, the IC50 amounted to 53.9 µM in assay [1], 40.5 µM in the assay on HepG2 and 36.6 µM in the assay with CCRF S-180.
Regarding `COC(=O)C1=CCC[C@@H]2CC(C(C)=O)=C[C@]12C`, the results for the IC50 (in assay [1]; in the assay on HepG2; with CCRF S-180) were 35.4 µM, 46.5 µM and 19.9 µM, respectively.
As to `CC1=C2[C@@H]3OC(=O)C4=CCC[C@H](C[C@]2(O)OC1=O)[C@@]43C`, the IC50 (in assay [1]; in the assay with HepG2; in the assay with CCRF S-180) was over 100 µM each time.
For `CO[C@]12C[C@H]3CCC=C4C(=O)O[C@@H](C1=C(C)C(=O)O2)[C@]43C`, the values for the IC50 (in assay [1]; with HepG2; in the assay with CCRF S-180) were over 100 µM, 12.7 µM and 73.1 µM, respectively.
